In PubChem BioAssay AID2375 (NMMLSC, 2010):
Results filed as inconclusive are left out. Active and inactive are the calls of the source.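 The calls were made as follows: active = compounds that lower growth-factor-driven active Cdc42 or Rac1 at 10 micromolar by more than 15 percent; inactive = the rest, inconclusive results apart.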

Experiments:
Cdc42 = assay: cellular Cdc42/Rac1 GTP-loading by G-LISA – cell lysate, ELISA, panel, Ras-related GTPase inhibitor project, profiling panel (AID 2375); conditions: NIH 3T3 cells, EGF-stimulated, PAK G-LISA active GTPase, stronger effect = lower value
Outline: (§1)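 Material: 3T3 cell lysates captured on PAK-coated microwells / Medium: serum-free medium / Probe or stimulus: EGF 10 ng/ml, with or without / Dosing: compound at 1 and 10 µM / Technique: colorimetric ELISA with PAK capture of active GTPase / Controls: EGF-stimulated lysate maximum, unstimulated lysate baseline, 1 ng GTPase standard / Replicates: duplicates over several trials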

Rac1 = assay: as above; conditions: NIH 3T3 cells, EGF-stimulated, PAK G-LISA active GTPase, stronger effect = lower value
Outline: as §1

In the case of `COc1ccc(C2CC(c3ccccc3)=NN2c2ccc(S(N)(=O)=O)cc2)cc1OC` (centres undefined), the normalized active GTPase (Cdc42; active GTPase, at 1 µM) is reported as 0.87 and the normalized active GTPase (Cdc42; at 10 µM) is reported as 0.856 (inactive).

`Cc1cccc(C2CC(c3ccccc3)=NN2c2ccc(S(N)(=O)=O)cc2)c1` (centres undefined) showed a normalized active GTPase (Cdc42; active GTPase, at 1 µM) of 0.979, a normalized active GTPase (Cdc42; at 10 µM) of 0.726 and a normalized active GTPase (Rac1; active GTPase, at 1 µM) of 1.09. For the same compound, the normalized active GTPase (Rac1; at 10 µM) was 0.932 (inactive).

In the case of `Cc1ccc(C2CC(c3ccccc3)=NN2c2ccc(S(N)(=O)=O)cc2)cc1` (centres undefined), the normalized active GTPase (Cdc42; active GTPase, at 1 µM) is reported as 0.994, the normalized active GTPase (Cdc42; at 10 µM) is reported as 0.667 and the normalized active GTPase (Rac1; active GTPase, at 1 µM) is reported as 0.782. The normalized active GTPase (Rac1; at 10 µM) was 0.941 (inactive).

In the case of `COc1ccc(C2CC(c3cccc(OC)c3)=NN2c2ccc(S(N)(=O)=O)cc2)cc1` (centres undefined), the normalized active GTPase (Cdc42; active GTPase, at 1 µM) is reported as 0.442 and the normalized active GTPase (Cdc42; at 10 µM) is reported as 1.25 (inactive).

`NS(=O)(=O)c1ccc(N2N=C(c3ccccc3)CC2c2cccc(Br)c2)cc1` (centres undefined) was tested, and the normalized active GTPase (Cdc42; active GTPase, at 1 µM) was 0.764, the normalized active GTPase (Cdc42; at 10 µM) was 1.4 (inactive) and the normalized active GTPase (Rac1; active GTPase, at 1 µM) was 0.556. It also gave a normalized active GTPase (Rac1; at 10 µM) of 0.691.

`NS(=O)(=O)c1ccc(N2N=C(c3ccccc3)CC2c2ccc(Br)cc2)cc1` (centres undefined) was tested, and the normalized active GTPase (Cdc42; active GTPase, at 1 µM) was 1.12, the normalized active GTPase (Cdc42; at 10 µM) was 0.895 (inactive) and the normalized active GTPase (Rac1; active GTPase, at 1 µM) was 0.5. For the same compound, the normalized active GTPase (Rac1; at 10 µM) was 0.47.

`COc1ccc(C2CC(c3ccccc3)=NN2c2ccc(S(N)(=O)=O)cc2)cc1` (centres undefined) showed a normalized active GTPase (Cdc42; active GTPase, at 1 µM) of 0.923, a normalized active GTPase (Cdc42; at 10 µM) of 0.626 and a normalized active GTPase (Rac1; active GTPase, at 1 µM) of 0.724. For the same compound, the normalized active GTPase (Rac1; at 10 µM) was 0.612.
